This excerpt belongs to a sample that is enriched for hits.
Lung fibro prol – blocks proliferation of human lung fibroblasts | LL 47 human lung fibroblast viability, ATP luminescence; active compounds read low | viability, % at 10 µM | 1.1% of 85,000 active;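 active = viability at or below 50% in the single dose screen; inactive = viability above 50%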;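 note: compound exposure lasted 72 h before the ATP readout; 100% = median luminescence of untreated cell-only wells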
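Signal: luminescent ATP detection, CellTiter-Glo; assay system: LL 47 human lung fibroblasts; input: 1,150 cells/well; incubation: overnight cell rest, 72 h compound treatment at 37 °C; measure: % viability versus median cells-only luminescence; medium: IMEM growth medium with 15% fetal bovine serum; dosing: compound addition at 0.1% DMSO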
HUVEC prolif 384 – blocks proliferation of human endothelial cells. HUVEC proliferation, CellTiter-Glo luminescence, 72 h; active compounds read low. viability, % at 10 µM (by protocol). 1.1% of 86,000 active;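 active = viability at or below 30%; inactive = viability above 30%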;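 note: 100% = median luminescence of DMSO-only cell control wells on each plate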
HCT116 bCat-KO – beta-catenin-lacking colon tumor cell growth suppression; HCT116 beta-catenin knockout viability, CellTiter-Glo, 60 h; active compounds read low; viability, % at 10 µM; 1.5% of 140,000 active; AID 818;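 active = viability at or under a set limit, the compound median less 4 SD, cut at about 6% in these data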;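 note: 0% = Hyamine 1622 control at 20 µM and 100% = untreated cell control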
H69AR growth 86K – growth inhibitors of human H69AR lung tumor cells | 6% of 85,000 active | viability, % at 10 µM | H69AR lung tumor viability, ATP luminescence, 72 h; active compounds read low;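 active = viability at or below 40%; inactive = viability above 40%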;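 note: multidrug resistant small cell line overexpressing MRP-1 efflux transporter; 100% = mean luminescence of untreated control wells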
HCT116 PTEN-null – PTEN-deleted cell growth suppression | viability, % at 10 µM | 1.2% of 140,000 active | HCT116 PTEN-null viability, CellTiter-Glo, 60 h; active compounds read low | AID 827;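 active = viability at or below a set limit, 4 SD under the median of all tested compounds, cut at about 3.7% in these data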;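 note: PTEN knockout HCT116 line with beta catenin targeted HCT116 as companion control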
* hit, by the source's call.

Screening CCOc1cccc2cc(C(=O)Nc3nccs3)c(=O)oc12 returned HCT116 bCat-KO 95.2 and HCT116 PTEN-null 91.6.
For CC(=O)n1cc(C(C[N+](=O)[O-])SCCN)c2ccccc21 (centres undefined) the results were Lung fibro prol 24.4*, HUVEC prolif 384 21.6*, HCT116 bCat-KO 77.0, H69AR growth 86K 1.6* and HCT116 PTEN-null 87.8.
`N#CC1=C(N)Oc2cc3ccccc3cc2C1c1cccs1` (centres undefined) gave Lung fibro prol 86.5, HUVEC prolif 384 59.5, HCT116 bCat-KO 52.2, H69AR growth 86K 21.0* and HCT116 PTEN-null 37.9.
`CCOC(=O)c1oc2ccccc2c1NC(=O)c1ccc(S(=O)(=O)N2CCCC2)cc1` gave Lung fibro prol 92.3, HUVEC prolif 384 79.2, HCT116 bCat-KO 102.3, H69AR growth 86K 70.6 and HCT116 PTEN-null 103.4.
For Cc1ccccc1-c1cc2c(nn1)-c1ccccc1C2=O the results were Lung fibro prol 13.7*, HUVEC prolif 384 3.2*, HCT116 bCat-KO 3.4*, H69AR growth 86K 16.8* and HCT116 PTEN-null 4.0.
Screening CC(COc1ccccc1)N(CCCl)Cc1ccccc1 (centres undefined) returned Lung fibro prol 85.4, HUVEC prolif 384 87.2, HCT116 bCat-KO 94.6, H69AR growth 86K 1.7* and HCT116 PTEN-null 97.9.
For Cc1ccc(Cc2nnc3n(-c4ccccc4)nc(C(=O)c4ccccc4)n3c2=O)cc1 the results were Lung fibro prol 95.2, HUVEC prolif 384 54.8, HCT116 bCat-KO 38.5, H69AR growth 86K 21.1* and HCT116 PTEN-null 39.7.
COc1ccc(-c2cc(-c3ccccc3)c(C#N)c(S(C)=O)n2)cc1 (centres undefined) was read as Lung fibro prol 2.7*, HUVEC prolif 384 6.8*, HCT116 bCat-KO 1.1*, H69AR growth 86K 2.3* and HCT116 PTEN-null 1.3*.
`CCc1ccc2c(c1)C1(NN=C(c3cccc4ccccc34)S1)C(=O)N2` (centres undefined) gave Lung fibro prol 34.5*, HUVEC prolif 384 35.0, HCT116 bCat-KO 10.2, H69AR growth 86K 18.9* and HCT116 PTEN-null 10.7.
CCN(CC)S(=O)(=O)c1ccc(N/N=C/c2cc(OC)ccc2O)nc1 was read as HCT116 bCat-KO 2.7* and HCT116 PTEN-null 4.8.
O=C(Nc1ccccc1F)c1ccc(OCc2ccccc2)cc1 was read as HCT116 bCat-KO 97.0 and HCT116 PTEN-null 99.2.
Screening Cc1cccc(-c2ccc(C=Nc3c(C)n(C)n(-c4ccccc4)c3=O)o2)c1 returned Lung fibro prol 99.2, HUVEC prolif 384 82.5, HCT116 bCat-KO 96.6, H69AR growth 86K 89.6 and HCT116 PTEN-null 102.0.
COc1ccc(CCNC(=O)c2ccc3nc(-c4ccco4)c(-c4ccco4)nc3c2)cc1OC was read as Lung fibro prol 101.7, HUVEC prolif 384 47.5, HCT116 bCat-KO 63.6, H69AR growth 86K 17.9* and HCT116 PTEN-null 56.3.
COc1ccc(CN2C(=O)CN=C2Nc2cc(C)ccc2C)cc1 was read as Lung fibro prol 95.2, HUVEC prolif 384 78.7, HCT116 bCat-KO 98.1, H69AR growth 86K 39.9* and HCT116 PTEN-null 90.5.
COc1ccc(-c2nnc(SC(C)C(=O)NCc3ccc4c(c3)OCO4)n2Cc2ccco2)cc1 (centres undefined) was read as Lung fibro prol 107.4, HUVEC prolif 384 91.8, HCT116 bCat-KO 72.2, H69AR growth 86K 88.0 and HCT116 PTEN-null 65.5.
`COC(=O)c1cn(NC(=O)c2cnccn2)c(=O)c2ccccc12` gave Lung fibro prol 81.8, HUVEC prolif 384 67.5, HCT116 bCat-KO 16.7, H69AR growth 86K 45.8 and HCT116 PTEN-null 14.9.
For O=C(NCc1ccco1)C1CCN(S(=O)(=O)Cc2ccccc2)CC1 the results were Lung fibro prol 94.8, HUVEC prolif 384 91.1, HCT116 bCat-KO 0.7*, H69AR growth 86K 92.1 and HCT116 PTEN-null 0.5*.
Screening CNC(=O)c1ccc(-c2sc3nc(N4CCOCC4)c4c(c3c2N)CC(C)(C)OC4)o1 returned Lung fibro prol 93.0, HUVEC prolif 384 71.6, HCT116 bCat-KO 84.2, H69AR growth 86K 47.4 and HCT116 PTEN-null 79.8.
Screening O=[N+]([O-])c1cccc(/C=C/c2nc(C=Nc3ccc4ccccc4c3)c(O)o2)c1 returned HCT116 bCat-KO 17.8 and HCT116 PTEN-null 2.7*.
CCOC(=O)c1ccc(NC(=O)CSc2nnc(-c3cccs3)n2CC)cc1 was read as Lung fibro prol 91.8, HUVEC prolif 384 74.8, HCT116 bCat-KO 96.9, H69AR growth 86K 90.8 and HCT116 PTEN-null 109.8.
Screening COc1cc(C2C(C#N)=C(N)Oc3cc(O)ccc32)cc(OC)c1OC (centres undefined) returned Lung fibro prol 47.2*, HUVEC prolif 384 53.5, HCT116 bCat-KO 17.8, H69AR growth 86K 27.5* and HCT116 PTEN-null 17.4.
CC1CCN(S(=O)(=O)c2ccc(NC(=O)CN3CCOCC3)cc2)CC1 was read as Lung fibro prol 108.5, HUVEC prolif 384 108.0, HCT116 bCat-KO 103.2, H69AR growth 86K 102.4 and HCT116 PTEN-null 95.1.
O=[N+]([O-])c1ccc(/C=N/n2c(CO)nc3ccccc32)s1 was read as HCT116 bCat-KO 11.8 and HCT116 PTEN-null 7.4.
For CC(=O)N(C)C1=C(N2CCOCC2)C(=O)c2ccccc2C1=O the results were HCT116 bCat-KO 0.7* and HCT116 PTEN-null 0.8*.
For COc1ccc(Cn2c(=O)[nH]c3cc(C(=O)Nc4ccc(N5CCN(C)CC5)cc4)ccc32)cc1 the results were HCT116 bCat-KO 62.9 and HCT116 PTEN-null 56.3.
Oc1[nH]c(=S)sc1/C=C1\C(c2ccccc2)=Nc2ccccc21 was read as HCT116 bCat-KO 81.1 and HCT116 PTEN-null 70.3.
COc1ccccc1N1CCN(C(=O)CN(Cc2ccccc2)S(C)(=O)=O)CC1 was read as Lung fibro prol 95.0, HUVEC prolif 384 91.7, HCT116 bCat-KO 90.8 and HCT116 PTEN-null 84.1.
`Cc1csc(NC(=O)c2nc(-c3ccccc3)n(-c3ccccc3)n2)n1` gave HUVEC prolif 384 102.5, HCT116 bCat-KO 49.6, H69AR growth 86K 26.1* and HCT116 PTEN-null 49.7.
For Cn1c(CS(=O)Cc2c(Cl)cccc2Cl)nnc1SCc1ccc(Cl)cc1 (centres undefined) the results were HCT116 bCat-KO 80.3 and HCT116 PTEN-null 88.9.
Screening O=C(Nc1nnc(-c2ccc3c(c2)CCCC3)o1)c1ccccc1Cl returned Lung fibro prol 71.6, HUVEC prolif 384 22.6*, HCT116 bCat-KO 27.4, H69AR growth 86K 23.2* and HCT116 PTEN-null 27.6.
`CCOC(=O)c1c(CN2CCCCC2)n(C)c2cc(Br)c(OC)cc12` gave Lung fibro prol 93.9, HUVEC prolif 384 59.1, HCT116 bCat-KO 32.1, H69AR growth 86K 77.2 and HCT116 PTEN-null 46.7.
CCOC(=O)c1ccc(NC(=O)COc2ccc(S(=O)(=O)N3CCCC3)cc2)cc1 was read as Lung fibro prol 110.4, HUVEC prolif 384 100.7, HCT116 bCat-KO 99.9, H69AR growth 86K 100.9 and HCT116 PTEN-null 110.5.
Screening O=C(Nc1cccc(Cl)c1)Nc1nnc(CC2=CCCCC2)s1 returned HCT116 bCat-KO 8.0 and HCT116 PTEN-null 3.4*.
For CC(=O)c1ccc(NC2=C(N3CCOCC3)C(=O)c3ccccc3C2=O)cc1 the results were HCT116 bCat-KO 48.7 and HCT116 PTEN-null 37.9.
Cc1cnn(-c2cc(N/N=C/c3ccccc3F)ncn2)c1 was read as HCT116 bCat-KO 21.4 and HCT116 PTEN-null 2.6*.
Screening Cc1ccc(-c2cc(NC(=O)CCl)n(-c3ccccc3)n2)cc1 returned Lung fibro prol 3.3*, HUVEC prolif 384 9.6*, HCT116 bCat-KO 2.6*, H69AR growth 86K 0.9* and HCT116 PTEN-null 2.0*.
For COc1ccccc1NC(=O)c1ccc(N)cc1 the results were Lung fibro prol 97.4, HUVEC prolif 384 84.3, HCT116 bCat-KO 103.8, H69AR growth 86K 97.6 and HCT116 PTEN-null 105.4.
